Data published in ChEMBL document CHEMBL5724801, “EUbOPEN Chemogenomics Library - Multiplex” (2024).
Values joined by “and” are separate entries in the source; they are usually repeats but may differ in a detail not shown here. Equal values may be shown once.

Tested on: Fibroblast
Experiment: Multiplex assay against human fibroblast
Assay type: toxicity, cell-based
Outline: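 Live cells carried four stains from seeding: Hoechst33342, BioTracker Green Microtubule Cytoskeleton Dye, MitoTracker Red and Annexin V Alexa Fluor 680. They were imaged on a CQ1 microscope at 37°C and 5% CO2 after compound addition. Using CellPathfinder machine-learning gating, cells were split into Hoechst high-intensity objects or normal cells, normal cells into healthy, pyknosed or fragmented nuclei, and pyknosed cells into mitotic or apoptotic; tubulin, mitochondrial-mass and membrane-permeability phenotypes are per cents of healthy-nucleus cells.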

[1] = 12 h, 1 µM, compound concentration 1 uM
[2] = 12 h, 10 µM, compound concentration 10 uM
[3] = 24 h, 1 µM, compound concentration 1 uM
[4] = 24 h, 10 µM, compound concentration 10 uM
[5] = 48 h, 1 µM, compound concentration 1 uM
[6] = 48 h, 10 µM, compound concentration 10 uM

SMILES: Cc1c(CC(=O)O)c2cccnc2n1Cc1ccc(S(C)(=O)=O)cc1C(F)(F)F [FEVIPIPRANT]
- Population Apoptotic (%) [1]: 44% and 25%
- Population Fragmented Nuclei (%) [1]: 22% and 33%
- Population Healthy Nuclei (%) [1]: 60% and 48%
- Population Hoechst High Intensity Objects (%) [1]: 3%
- Population Mitochondria Different-Phenotype (%) [1]: 3% and 12%
- Population Mitotic Cells (%) [1]: 55% and 74%
- Population Normal (%) [1]: 96%
- Population Pyknosed Nuclei (%) [1]: 18% and 17%
- Population Tubulin-Different-Phenotype (%) [1]: 20% and 56%
- Total Cell Count [1]: 156
- Population Apoptotic (%) [2]: 34% and 22%
- Population Fragmented Nuclei (%) [2]: 10% and 21%
- Population Healthy Nuclei (%) [2]: 71% and 54%
- Population Hoechst High Intensity Objects (%) [2]: 3% and 5%
- Population Membrane Permeable-Phenotype (%) [2]: 1% and 9%
- Population Mitochondria Different-Phenotype (%) [2]: 4% and 6%
- Population Mitotic Cells (%) [2]: 65% and 77%
- Population Normal (%) [2]: 96% and 94%
- Population Pyknosed Nuclei (%) [2]: 17% and 23%
- Population Tubulin-Different-Phenotype (%) [2]: 25% and 55%
- Total Cell Count [2]: 132 and 139
- Population Apoptotic (%) [3]: 55% and 52%
- Population Fragmented Nuclei (%) [3]: 14% and 35%
- Population Healthy Nuclei (%) [3]: 66% and 47%
- Population Hoechst High Intensity Objects (%) [3]: 3%
- Population Membrane Permeable-Phenotype (%) [3]: 1% and 4%
- Population Mitochondria Different-Phenotype (%) [3]: 5% and 8%
- Population Mitotic Cells (%) [3]: 44% and 48%
- Population Normal (%) [3]: 96%
- Population Pyknosed Nuclei (%) [3]: 19% and 17%
- Population Tubulin-Different-Phenotype (%) [3]: 23% and 50%
- Total Cell Count [3]: 156 and 150
- Population Apoptotic (%) [4]: 57% and 31%
- Population Fragmented Nuclei (%) [4]: 16% and 22%
- Population Healthy Nuclei (%) [4]: 67% and 55%
- Population Hoechst High Intensity Objects (%) [4]: 1% and 7%
- Population Membrane Permeable-Phenotype (%) [4]: 1% and 5%
- Population Mitochondria Different-Phenotype (%) [4]: 2% and 5%
- Population Mitotic Cells (%) [4]: 42% and 68%
- Population Normal (%) [4]: 98% and 92%
- Population Pyknosed Nuclei (%) [4]: 16% and 21%
- Population Tubulin-Different-Phenotype (%) [4]: 24% and 52%
- Total Cell Count [4]: 130 and 146
- Population Apoptotic (%) [5]: 65% and 63%
- Population Fragmented Nuclei (%) [5]: 16% and 39%
- Population Healthy Nuclei (%) [5]: 67% and 47%
- Population Hoechst High Intensity Objects (%) [5]: 5% and 6%
- Population Membrane Permeable-Phenotype (%) [5]: 0% and 4%
- Population Mitochondria Different-Phenotype (%) [5]: 4% and 8%
- Population Mitotic Cells (%) [5]: 35% and 36%
- Population Normal (%) [5]: 94% and 93%
- Population Pyknosed Nuclei (%) [5]: 16% and 12%
- Population Tubulin-Different-Phenotype (%) [5]: 16% and 47%
- Total Cell Count [5]: 132 and 157
- Population Apoptotic (%) [6]: 73% and 58%
- Population Fragmented Nuclei (%) [6]: 22% and 32%
- Population Healthy Nuclei (%) [6]: 62% and 53%
- Population Hoechst High Intensity Objects (%) [6]: 2%
- Population Membrane Permeable-Phenotype (%) [6]: 0% and 3%
- Population Mitochondria Different-Phenotype (%) [6]: 3% and 2%
- Population Mitotic Cells (%) [6]: 26% and 41%
- Population Normal (%) [6]: 97%
- Population Pyknosed Nuclei (%) [6]: 14%
- Population Tubulin-Different-Phenotype (%) [6]: 29% and 52%
- Total Cell Count [6]: 132 and 171

SMILES: COc1ccc2[nH]c(I)c(CCNC(C)=O)c2c1 [IODOMELATONIN]
- Population Apoptotic (%) [1]: 53% and 32%
- Population Fragmented Nuclei (%) [1]: 15% and 23%
- Population Healthy Nuclei (%) [1]: 64% and 60%
- Population Hoechst High Intensity Objects (%) [1]: 2% and 5%
- Population Membrane Permeable-Phenotype (%) [1]: 4% and 7%
- Population Mitochondria Different-Phenotype (%) [1]: 4% and 3%
- Population Mitotic Cells (%) [1]: 46% and 68%
- Population Normal (%) [1]: 97% and 94%
- Population Pyknosed Nuclei (%) [1]: 19% and 15%
- Population Tubulin-Different-Phenotype (%) [1]: 28% and 33%
- Total Cell Count [1]: 137 and 173
- Population Apoptotic (%) [2]: 35% and 30%
- Population Fragmented Nuclei (%) [2]: 14% and 38%
- Population Healthy Nuclei (%) [2]: 64% and 44%
- Population Hoechst High Intensity Objects (%) [2]: 2% and 3%
- Population Membrane Permeable-Phenotype (%) [2]: 2% and 5%
- Population Mitochondria Different-Phenotype (%) [2]: 6% and 0%
- Population Mitotic Cells (%) [2]: 64% and 69%
- Population Normal (%) [2]: 97% and 96%
- Population Pyknosed Nuclei (%) [2]: 21% and 17%
- Population Tubulin-Different-Phenotype (%) [2]: 20% and 43%
- Total Cell Count [2]: 148 and 157
- Population Apoptotic (%) [3]: 62% and 57%
- Population Fragmented Nuclei (%) [3]: 16% and 26%
- Population Healthy Nuclei (%) [3]: 63% and 57%
- Population Hoechst High Intensity Objects (%) [3]: 0% and 5%
- Population Membrane Permeable-Phenotype (%) [3]: 0% and 6%
- Population Mitochondria Different-Phenotype (%) [3]: 7%
- Population Mitotic Cells (%) [3]: 37% and 42%
- Population Normal (%) [3]: 99% and 94%
- Population Pyknosed Nuclei (%) [3]: 20% and 15%
- Population Tubulin-Different-Phenotype (%) [3]: 27% and 39%
- Total Cell Count [3]: 134 and 176
- Population Apoptotic (%) [4]: 35% and 24%
- Population Fragmented Nuclei (%) [4]: 16% and 38%
- Population Healthy Nuclei (%) [4]: 58% and 41%
- Population Hoechst High Intensity Objects (%) [4]: 2% and 4%
- Population Membrane Permeable-Phenotype (%) [4]: 1% and 10%
- Population Mitochondria Different-Phenotype (%) [4]: 4% and 1%
- Population Mitotic Cells (%) [4]: 64% and 75%
- Population Normal (%) [4]: 97% and 95%
- Population Pyknosed Nuclei (%) [4]: 24% and 20%
- Population Tubulin-Different-Phenotype (%) [4]: 30% and 40%
- Total Cell Count [4]: 143 and 149
- Population Apoptotic (%) [5]: 76% and 42%
- Population Fragmented Nuclei (%) [5]: 16% and 30%
- Population Healthy Nuclei (%) [5]: 64% and 55%
- Population Hoechst High Intensity Objects (%) [5]: 3% and 4%
- Population Membrane Permeable-Phenotype (%) [5]: 0% and 5%
- Population Mitochondria Different-Phenotype (%) [5]: 4% and 0%
- Population Mitotic Cells (%) [5]: 23% and 57%
- Population Normal (%) [5]: 96% and 95%
- Population Pyknosed Nuclei (%) [5]: 18% and 13%
- Population Tubulin-Different-Phenotype (%) [5]: 22% and 40%
- Total Cell Count [5]: 147 and 163
- Population Apoptotic (%) [6]: 60% and 38%
- Population Fragmented Nuclei (%) [6]: 29% and 48%
- Population Healthy Nuclei (%) [6]: 56% and 38%
- Population Hoechst High Intensity Objects (%) [6]: 7% and 2%
- Population Membrane Permeable-Phenotype (%) [6]: 1% and 10%
- Population Mitochondria Different-Phenotype (%) [6]: 1% and 5%
- Population Mitotic Cells (%) [6]: 40% and 61%
- Population Normal (%) [6]: 92% and 98%
- Population Pyknosed Nuclei (%) [6]: 13% and 12%
- Population Tubulin-Different-Phenotype (%) [6]: 22% and 57%
- Total Cell Count [6]: 159 and 150

SMILES: Cc1c(Cc2ccc3ccccc3n2)c2cc(F)ccc2n1CC(=O)O [TIMAPIPRANT]
- Population Apoptotic (%) [1]: 41% and 33%
- Population Fragmented Nuclei (%) [1]: 12% and 28%
- Population Healthy Nuclei (%) [1]: 67% and 49%
- Population Hoechst High Intensity Objects (%) [1]: 5%
- Population Membrane Permeable-Phenotype (%) [1]: 1% and 9%
- Population Mitochondria Different-Phenotype (%) [1]: 7% and 4%
- Population Mitotic Cells (%) [1]: 58% and 66%
- Population Normal (%) [1]: 94%
- Population Pyknosed Nuclei (%) [1]: 19% and 22%
- Population Tubulin-Different-Phenotype (%) [1]: 26% and 43%
- Total Cell Count [1]: 171 and 142
- Population Apoptotic (%) [2]: 66% and 53%
- Population Fragmented Nuclei (%) [2]: 13% and 26%
- Population Healthy Nuclei (%) [2]: 77% and 53%
- Population Hoechst High Intensity Objects (%) [2]: 2% and 5%
- Population Membrane Permeable-Phenotype (%) [2]: 0% and 1%
- Population Mitochondria Different-Phenotype (%) [2]: 7%
- Population Mitotic Cells (%) [2]: 33% and 46%
- Population Normal (%) [2]: 97% and 95%
- Population Pyknosed Nuclei (%) [2]: 8% and 19%
- Population Tubulin-Different-Phenotype (%) [2]: 35% and 43%
- Total Cell Count [2]: 147 and 160
- Population Apoptotic (%) [3]: 33% and 47%
- Population Healthy Nuclei (%) [3]: 73% and 52%
- Population Hoechst High Intensity Objects (%) [3]: 1% and 5%
- Population Membrane Permeable-Phenotype (%) [3]: 3% and 7%
- Population Mitochondria Different-Phenotype (%) [3]: 2% and 4%
- Population Mitotic Cells (%) [3]: 66% and 52%
- Population Normal (%) [3]: 98% and 94%
- Population Pyknosed Nuclei (%) [3]: 17%
- Population Tubulin-Different-Phenotype (%) [3]: 26% and 38%
- Total Cell Count [3]: 158 and 142
- Population Apoptotic (%) [4]: 66% and 52%
- Population Fragmented Nuclei (%) [4]: 14% and 29%
- Population Healthy Nuclei (%) [4]: 77% and 58%
- Population Hoechst High Intensity Objects (%) [4]: 2% and 7%
- Population Membrane Permeable-Phenotype (%) [4]: 0% and 3%
- Population Mitochondria Different-Phenotype (%) [4]: 6% and 10%
- Population Mitotic Cells (%) [4]: 33% and 47%
- Population Normal (%) [4]: 97% and 92%
- Population Pyknosed Nuclei (%) [4]: 8% and 12%
- Population Tubulin-Different-Phenotype (%) [4]: 30% and 52%
- Total Cell Count [4]: 150 and 164
- Population Apoptotic (%) [5]: 72% and 61%
- Population Fragmented Nuclei (%) [5]: 15% and 36%
- Population Healthy Nuclei (%) [5]: 72% and 48%
- Population Hoechst High Intensity Objects (%) [5]: 7% and 6%
- Population Membrane Permeable-Phenotype (%) [5]: 0% and 2%
- Population Mitochondria Different-Phenotype (%) [5]: 2% and 1%
- Population Mitotic Cells (%) [5]: 27% and 38%
- Population Normal (%) [5]: 92% and 94%
- Population Pyknosed Nuclei (%) [5]: 12% and 14%
- Population Tubulin-Different-Phenotype (%) [5]: 25% and 34%
- Total Cell Count [5]: 162 and 150
- Population Apoptotic (%) [6]: 66% and 60%
- Population Fragmented Nuclei (%) [6]: 18% and 30%
- Population Healthy Nuclei (%) [6]: 75% and 59%
- Population Hoechst High Intensity Objects (%) [6]: 5% and 2%
- Population Membrane Permeable-Phenotype (%) [6]: 0% and 1%
- Population Mitochondria Different-Phenotype (%) [6]: 3% and 1%
- Population Mitotic Cells (%) [6]: 33% and 40%
- Population Normal (%) [6]: 94% and 97%
- Population Pyknosed Nuclei (%) [6]: 6% and 9%
- Population Tubulin-Different-Phenotype (%) [6]: 31% and 37%
- Total Cell Count [6]: 152 and 157
